Bioassay records from PubChem.
HNF4A DNA FP = change in binding of human HNF4 alpha to DNA | P41235 | HNF4a-FITC DNA binding, fluorescence polarization, 1 h | activity change, % at 10 µM | actives 0.3% (n = 360,000) | AID 1224865; in the data active means activity change above about 30%, passing the limit was not always enough
TPT1 inhibitor = C. albicans TPT1 enzyme inhibition | recombinant caTPT1, FP RNA substrate dephosphorylation | inhibition, % at 5 µM | actives 0.81% (n = 300,000) | AID 1962;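 active means inhibition above the mean of all tested compounds plus 3 SD, set per screening campaign, cut at about 24% in these data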;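 further: plate controls were DMSO alone for no effect and ferristatin control at 100 nM for full effect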
Rev-erbA mod = Rev-erb alpha (human) modulation | P20393 | Rev-erbα–FITC-DNA binding, fluorescence polarization, 90 min | activity, % at 10 µM | actives 0.79% (n = 370,000);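 active means activity above about 14%, limit read from the data; passing the limit was not always enough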;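 further: 0% = DMSO wells with 35 nM protein and 100% = DMSO wells with 750 nM protein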
CSN inh = blocks human CSN-mediated cullin deneddylation. Q92905. Purified CSN, SCF-Nedd8-OG deneddylation, fluorescence polarization. inhibition, % at 12.5 µM. actives 0.38% (n = 360,000). AID 651999;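 active means pattern-corrected inhibition above about 35%, with an unprinted fluorescence ratio check between 0.5 and 1.5, limit read from the data, passing the limit was not always enough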;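 further: 0% = enzyme with substrate and 100% = substrate without enzyme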
Target sequence (Q92905 whole entry, looked up, one chain of several): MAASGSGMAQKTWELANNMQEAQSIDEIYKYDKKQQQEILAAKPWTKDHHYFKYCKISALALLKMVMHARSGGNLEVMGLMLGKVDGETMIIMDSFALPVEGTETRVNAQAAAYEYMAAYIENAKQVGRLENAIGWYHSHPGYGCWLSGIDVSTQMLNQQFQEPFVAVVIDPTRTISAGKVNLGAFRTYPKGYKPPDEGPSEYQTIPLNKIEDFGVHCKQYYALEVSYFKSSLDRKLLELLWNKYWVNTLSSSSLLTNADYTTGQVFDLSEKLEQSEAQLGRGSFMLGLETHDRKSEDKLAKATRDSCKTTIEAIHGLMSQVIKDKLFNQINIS
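assay system = purified human Csn5 enzyme expressed in HEK293T cells | amount = 0.24 nM enzyme | buffer or medium = Tris/NaCl/DTT buffer, pH 7.5 | reagent = 10 nM SCFSkp2-Nedd8OG | compound = one concentration, 12.5 µM, 0.25% DMSO | times = 90 min reaction at room temperature | signal = FP | read-out basis = % inhibition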
TPT1 inh confirm = confirmation of Candida albicans TPT1 inhibitors | shares compounds with TPT1 inhibitor | recombinant caTPT1, fluorescence polarization, RNase T1 coupled | inhibition, % at 5 µM | actives 74% (n = 2,400) | AID 2149;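 active means inhibition above the primary screen limit, the mean inhibition of all tested compounds plus 3 SD, cut at about 25% in these data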
RNase T1 counter = counter-screen for TPT1 inhibitors: inhibitors of Aspergillus oryzae RNase T1; shares compounds with TPT1 inhibitor; inhibition, % at 5 µM; actives 83% (n = 2,400); RNase T1 cleavage, fluorescence polarization, 1536-well; AID 2153;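 active means inhibition above the solvent-only control well mean plus 3 SD, limit set per screening run, cut at about 23% in these data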;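 further: plate controls were DMSO wells with enzyme for no effect and wells without RNase T1 for full effect; inhibitors block cleavage so intact labeled substrate keeps polarization high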
Target sequence (P00651 whole entry, looked up): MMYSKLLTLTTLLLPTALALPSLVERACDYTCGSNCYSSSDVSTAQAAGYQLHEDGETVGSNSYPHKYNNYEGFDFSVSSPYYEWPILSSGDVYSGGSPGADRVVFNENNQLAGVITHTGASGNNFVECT
* = called active by the depositor; / = no result given. An excerpt weighted towards active compounds, which were near 1.7% of everything screened.

SMILES	HNF4A DNA FP	TPT1 inhibitor	Rev-erbA mod	CSN inh	TPT1 inh confirm	RNase T1 counter
Cc1ccc(-c2ccc(CCC(=O)O)n2-c2ccc(O)cc2)cc1	-1	7	5	1	/	/
N#Cc1c(-c2cccs2)nc(SCC(=O)c2cccs2)[nH]c1=O	15	40*	-1	17	23	30*
CC(C)CSC1=NSC2=NC(=O)/C(=C\c3coc4ccccc4c3=O)C(=N)N12	2	43*	10	-75	10	26*
Cn1c(C(=O)NC2CCCCC2)cc2c(=O)n(C)c3ccccc3c21	2	67*	5	3	2	1
CC(=O)Nc1nc2cc3c(cc2s1)OCO3	1	-1	-1	0	/	/
CC1=Nc2ccccc2/C1=C\c1nc(-c2ccc(C(F)(F)F)cc2)oc1O	-53	156*	20	-71	152*	142*
COCCN(CCOC)S(=O)(=O)c1ccc(C(=O)Nc2nc(-c3ccccc3)c(C(=O)c3ccccc3)s2)cc1	0	-1	2	-3	/	/
N#CC1=C(N)Oc2cc(N)ccc2C1c1ccc(F)cc1F (centres undefined)	37	42*	4	58	33*	44*
COC(=O)c1cc2c(c3c4ccccc4n(S(C)(=O)=O)c13)C(=O)N(Cc1ccccc1)C2	/	/	4	/	/	/
N#Cc1c(-c2ccccc2)nc(SCC(=O)N(c2ccccc2)c2ccccc2)[nH]c1=O	4	34*	3	4	11	18
COc1ccc2c(c1)CC/C(=C\Nc1ccc3c(c1)OCO3)C2=O	45*	65*	-3	15	74*	87*
COc1cc(/C=C(\C#N)c2nc3ccccc3s2)ccc1OCC(=O)Nc1ccccc1	33*	60*	/	40*	32*	44*
CCSc1nc2cc(C(=O)OC)ccc2c(=O)n1CC	0	0	6	1	/	/
CCc1ccc(/C=C2\Oc3c(ccc(O)c3CN3CCN(C)CC3)C2=O)cc1	11	26*	0	4	28*	38*
Cc1cccc(C)c1NC(=O)Cn1c(=O)c2cccn2c2ccccc21	-2	-2	-1	3	/	/
O=C(CN1C(=O)NC(Cc2ccccc2)C1=O)Nc1ccc(F)cc1 (centres undefined)	1	-6	-1	0	/	/
Cc1cc(Br)ccc1OCCN1CC(C)OC(C)C1 (centres undefined)	1	48*	-4	0	10	12
NS(=O)(=O)c1ccc(CCNC(=O)C2CCC(Cn3c(=S)[nH]c4ccccc4c3=O)CC2)cc1 (centres undefined)	21	-1	5	14	/	/
CS(=O)(=O)c1ccc2nc(NC(=O)Nc3ccc(Cl)cc3)sc2c1	6	-1	13	5	/	/
F[B-](F)(F)c1cncnc1	/	/	4	/	/	/
CCOC(=O)c1sc(=NC(=O)c2cccc(OC)c2)n(C)c1C	-1	64*	6	-4	5	5
COc1ccc(CCNc2nc(-c3ccc(F)cc3)c(CC(=O)O)s2)cc1OC	4	98*	3	32	15	23*
COc1cc(OC)cc(-c2nc(-c3cc4cc(C)ccc4nc3OC)no2)c1	3	/	3	7	/	/
CC(C)(C)c1csc(NC(=O)Cc2cccs2)n1	-2	99*	-1	5	11	15
CCOC(=O)/C=C1/SCC(=O)N1Cc1ccc(Br)cc1	1	/	14	2	/	/
SMILES	HNF4A DNA FP	TPT1 inhibitor	Rev-erbA mod	CSN inh	TPT1 inh confirm	RNase T1 counter
CN(C)c1ccc(/C=C/c2nc3ccccc3c(=O)[nH]2)cc1	67*	64*	1	5	74*	83*
CC1=C/C(=C\C=C(C#N)C#N)N(C)c2ccccc21	71*	34*	9	32	33*	43*
CCN1/C(=C/C=C/c2sc3ccccc3[n+]2CC)Sc2ccccc21	94	-79	/	105	/	/
O=C(N/N=C/c1c(O)n(Cc2ccccc2)c(=O)c2ccccc12)c1cccnc1	42*	106*	6	20	117*	120*
COCc1cc(N2CCN(C(=O)OC(C)(C)C)C[C@H]2C)ccc1N1CCN(Cc2ccccc2)[C@@H](C)C1	/	/	-1	/	/	/
C/C=C/c1ccc(O)c(OC)c1	7	0	2	4	/	/
